How the values were obtained:
[1] = Antiproliferative activity against human A875 cells after 48 hrs by MTT assay; assay type: functional, cell-based; conditions: A875, 48 h
In short: (§1)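 Cells seeded at 3 × 10^3/well and grown 24 h, then exposed to compounds for 48 h. MTT (5 mg/ml stock) added for 2 h at 37 °C, supernatant removed, formazan dissolved in DMSO 15-20 min. Absorbance read at 570 nm. IC50 per cell line, mean of three determinations.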

HeLa = test: Antiproliferative activity against human HeLa cells after 48 hrs by MTT assay; assay type: functional, cell-based; in short: as §1
[2] = Antiproliferative activity against human H460 cells after 48 hrs by MTT assay; assay type: functional, cell-based; conditions: NCI-H460, 48 h; in short: as §1
SMMC-7721 = test: Antiproliferative activity against human SMMC7721 cells after 48 hrs by MTT assay; assay type: functional, cell-based; conditions: SMMC-7721, 48 h; in short: as §1
BXPC-3 = test: Antiproliferative activity against human BxPC3 cells after 48 hrs by MTT assay; assay type: functional, cell-based; conditions: BXPC-3, 48 h; in short: as §1
HCT-116 = test: Antiproliferative activity against human HCT116 cells after 48 hrs by MTT assay; assay type: functional, cell-based; conditions: HCT-116, 48 h; in short: as §1
Bel-7402 = test: Antiproliferative activity against human Bel7402 cells after 48 hrs by MTT assay; assay type: functional, cell-based; conditions: Bel-7402, 48 h; in short: as §1
HepG2 = test: Antiproliferative activity against human HepG2 cells after 48 hrs by MTT assay; assay type: functional, cell-based; conditions: HepG2, 48 h; in short: as §1
A549 = test: Antiproliferative activity against human A549 cells after 48 hrs by MTT assay; assay type: functional, cell-based; conditions: A549, 48 h; in short: as §1
HT-29 = test: Antiproliferative activity against human HT-29 cells after 48 hrs by MTT assay; assay type: functional, cell-based; conditions: HT-29, 48 h; in short: as §1
[3] = Induction of apoptosis in human A875 cells at 1.5 uM after 48 hrs by propidium iodide staining-based flow cytometric analysis (reference value: 1.56%); assay type: functional
[4] = Induction of apoptosis in human A875 cells at 0.38 uM after 24 hrs by propidium iodide staining-based flow cytometric analysis (reference value: 1.14%); assay type: functional
[5] = Cell cycle arrest in human A875 cells assessed as accumulation at G0/G1 phase at 0.38 uM after 48 hrs by propidium iodide staining-based flow cytometric analysis (reference value: 78.18%); assay type: functional
[6] = Cell cycle arrest in human A875 cells assessed as accumulation at S phase at 0.75 uM after 48 hrs by propidium iodide staining-based flow cytometric analysis (reference value: 11.46%); assay type: functional
[7] = Induction of apoptosis in human A875 cells at 0.38 uM after 48 hrs by propidium iodide staining-based flow cytometric analysis (reference value: 1.56%); assay type: functional
[8] = Cell cycle arrest in human A875 cells assessed as accumulation at G0/G1 phase at 1.5 uM after 48 hrs by propidium iodide staining-based flow cytometric analysis (reference value: 78.18%); assay type: functional
[9] = Cell cycle arrest in human A875 cells assessed as accumulation at G2/M phase at 0.38 uM after 48 hrs by propidium iodide staining-based flow cytometric analysis (reference value: 10.36%); assay type: functional
[10] = Induction of apoptosis in human A875 cells at 0.75 uM after 48 hrs by propidium iodide staining-based flow cytometric analysis (reference value: 1.56%); assay type: functional
[11] = Cell cycle arrest in human A875 cells assessed as accumulation at G2/M phase at 0.75 uM after 48 hrs by propidium iodide staining-based flow cytometric analysis (reference value: 10.36%); assay type: functional
[12] = Induction of apoptosis in human A875 cells at 1.5 uM after 24 hrs by propidium iodide staining-based flow cytometric analysis (reference value: 1.14%); assay type: functional
A875 [13] = test: Induction of apoptosis in human A875 cells assessed as cell shrinkage and rounding up after 36 hrs by Hoechst 33342 staining-based fluorescence microscopic analysis; assay type: functional
In short: (§2)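 A875 cells (1 × 10^5/well) cultured 24 h, then treated for 36 h at 0.38, 0.75 or 1.5 µM. After PBS rinse and fixation in 75% ethanol, morphology checked by inverted bright-field microscope. Nuclei then stained with Hoechst 33342 (2 µg/mL in PBS) and examined by fluorescence microscopy for condensed, fragmented nuclei.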

[14] = Cell cycle arrest in human A875 cells assessed as accumulation at S phase at 1.5 uM after 48 hrs by propidium iodide staining-based flow cytometric analysis (reference value: 11.46%); assay type: functional
A875 [15] = test: Induction of apoptosis in human A875 cells assessed as appearance of condensed nuclei after 36 hrs by Hoechst 33342 staining-based fluorescence microscopic analysis; assay type: functional, cell-based; in short: as §2
[16] = Induction of apoptosis in human A875 cells at 0.75 uM after 24 hrs by propidium iodide staining-based flow cytometric analysis (reference value: 1.14%); assay type: functional
[17] = Cell cycle arrest in human A875 cells assessed as accumulation at S phase at 0.38 uM after 48 hrs by propidium iodide staining-based flow cytometric analysis (reference value: 11.46%); assay type: functional
A875 [18] = test: Induction of apoptosis in human A875 cells after 48 hrs by propidium iodide staining-based flow cytometric analysis; assay type: functional, cell-based
[19] = Cell cycle arrest in human A875 cells assessed as accumulation at G0/G1 phase at 0.75 uM after 48 hrs by propidium iodide staining-based flow cytometric analysis (reference value: 78.18%); assay type: functional
[20] = Cell cycle arrest in human A875 cells assessed as accumulation at G2/M phase at 1.5 uM after 48 hrs by propidium iodide staining-based flow cytometric analysis (reference value: 10.36%); assay type: functional

O=C(CCCl)Nc1ccc(SCC(=O)Nc2ccccn2)cc1
IC50 [1]: 29.5 µM
IC50 (HeLa): 70.4 µM
IC50 [2]: 65.4 µM

C=CC(=O)Nc1ccc(SCC(=O)NCc2cccc(Cl)c2)cc1
IC50 [1]: 21.1 µM
IC50 (HeLa): > 80 µM
IC50 [2]: 74.5 µM

COc1ccccc1C(=O)Nc1nnc(SCC(=O)Nc2ccc(Cl)cn2)s1
IC50 [1]: > 80 µM
IC50 (HeLa): > 80 µM
IC50 [2]: > 80 µM

COc1ccccc1C(=O)Nc1nnc(SCC(=O)Nc2c(C)ccnc2Cl)s1
IC50 [1]: > 80 µM
IC50 (HeLa): > 80 µM
IC50 [2]: > 80 µM

O=C(CSc1nnc(NC(=O)CCl)s1)Nc1ccc(Cl)cn1
IC50 [1]: 8.6 µM
IC50 (HeLa): 3.6 µM
IC50 [2]: 5.7 µM

O=C(CCl)Nc1ccc(SCC(=O)Nc2cc(Cl)ccn2)cc1
IC50 [1]: 0.85 µM
IC50 (HeLa): 2.8 µM
IC50 [2]: 5.6 µM

O=C(CSc1nnc(NC(=O)CCCCl)s1)Nc1ccc(Cl)cn1
IC50 [1]: > 80 µM
IC50 (HeLa): > 80 µM
IC50 [2]: 55.2 µM

O=C(CSc1ccc(NC(=O)CCl)cc1)NCc1ccc(Cl)cc1
IC50 [1]: 8.9 µM
IC50 (HeLa): > 80 µM
IC50 [2]: 23.1 µM

O=C(CSc1nnc(NC(=O)C(Cl)Cl)s1)Nc1ccc(Br)cn1
IC50 [1]: 6.5 µM
IC50 (HeLa): 15.2 µM
IC50 [2]: 5.3 µM

CC(C)(C)C(=O)Nc1ccc(SCC(=O)Nc2cc(Cl)ccn2)cc1
IC50 [1]: > 80 µM
IC50 (HeLa): > 80 µM
IC50 [2]: 35.3 µM

COc1ccccc1C(=O)Nc1nnc(SCC(=O)Nc2ccc(Br)cn2)s1
IC50 [1]: > 80 µM
IC50 (HeLa): > 80 µM
IC50 [2]: > 80 µM

O=C(CCl)Nc1ccc(SCC(=O)Nc2ccccn2)cc1
IC50 [1]: 17.2 µM
IC50 (HeLa): 7.8 µM
IC50 [2]: 11.9 µM

O=C(CSc1nnc(NC(=O)c2c(Cl)cccc2Cl)s1)Nc1ccc(Br)cn1
IC50 [1]: 18.6 µM
IC50 (HeLa): 25.8 µM
IC50 [2]: 16.8 µM

O=C(CCCCl)Nc1ccc(SCC(=O)Nc2ccc(Cl)cn2)cc1
IC50 [1]: > 80 µM
IC50 (HeLa): > 80 µM
IC50 [2]: > 80 µM

O=C(CCl)Nc1ccc(SCC(=O)Nc2ccc(Br)cn2)cc1
IC50 (SMMC-7721): 0.43 µM
IC50 (BXPC-3): 0.28 µM
IC50 (HCT-116): 1.2 µM
IC50 [1]: 0.29 µM
IC50 (HeLa): 2.1 µM
IC50 (Bel-7402): 0.67 µM
IC50 [2]: 0.53 µM
IC50 (HepG2): 5.8 µM
IC50 (A549): 6.2 µM
IC50 (HT-29): 13.7 µM

O=C(CSc1nnc(NC(=O)CCl)s1)Nc1ccc(Br)cn1
IC50 [1]: 13.9 µM
IC50 (HeLa): 3.4 µM
IC50 [2]: 7.5 µM

O=C(CCCl)Nc1ccc(SCC(=O)Nc2cc(Cl)ccn2)cc1
IC50 [1]: 12.3 µM
IC50 (HeLa): 21.7 µM
IC50 [2]: 10.9 µM

O=C(CSc1ccc(NC(=O)C(Cl)(Cl)Cl)cc1)Nc1ccc(Cl)cn1
IC50 [1]: > 80 µM
IC50 (HeLa): > 80 µM
IC50 [2]: > 80 µM

C=CC(=O)Nc1ccc(SCC(=O)Nc2ccccn2)cc1
IC50 [1]: 23.4 µM
IC50 (HeLa): > 80 µM
IC50 [2]: 76.8 µM

CC(C)(C)C(=O)Nc1ccc(SCC(=O)Nc2ccc(Cl)cn2)cc1
IC50 [1]: > 80 µM
IC50 (HeLa): > 80 µM
IC50 [2]: 67.2 µM

Cc1ccc(NC(=O)CSc2nnc(NC(=O)CCl)s2)nc1
IC50 [1]: 18.3 µM
IC50 (HeLa): 10.9 µM
IC50 [2]: 15.4 µM

C=CC(=O)Nc1ccc(SCC(=O)Nc2cc(Cl)ccn2)cc1
IC50 [1]: 14.7 µM
IC50 (HeLa): 25.2 µM
IC50 [2]: 19.7 µM

O=C(CSc1nnc(NC(=O)CCCl)s1)Nc1ccc(Br)cn1
IC50 [1]: 0.43 µM
IC50 (HeLa): 5.3 µM
IC50 [2]: 0.56 µM

COc1ccccc1C(=O)Nc1nnc(SCC(=O)Nc2ccc(C)cn2)s1
IC50 [1]: > 80 µM
IC50 (HeLa): > 80 µM
IC50 [2]: > 80 µM

O=C(CCCl)Nc1ccc(SCC(=O)Nc2ccc(Br)cn2)cc1
IC50 [1]: 24.3 µM
IC50 (HeLa): 15.6 µM
IC50 [2]: 1.6 µM

O=C(CSc1ccc(NC(=O)C(Cl)Cl)cc1)Nc1ccc(Br)cn1
IC50 [1]: 56.8 µM
IC50 (HeLa): > 80 µM
IC50 [2]: 47.8 µM

O=C(CSc1ccc(NC(=O)CCCl)cc1)NCc1ccc(Cl)cc1
IC50 [1]: 31.4 µM
IC50 (HeLa): > 80 µM
IC50 [2]: 60.8 µM

Cc1ccnc(Cl)c1NC(=O)CSc1nnc(NC(=O)CCl)s1
IC50 [1]: 34.7 µM
IC50 (HeLa): 70.5 µM
IC50 [2]: 59.6 µM

O=C(CCl)Nc1ccc(SCC(=O)Nc2ccc(Cl)cn2)cc1
Activity [3]: 61.59%
IC50 (SMMC-7721): 0.35 µM
IC50 (BXPC-3): 0.19 µM
Activity [4]: 3.67%
IC50 (HCT-116): 0.61 µM
Activity [5]: 60%
IC50 [1]: 0.098 µM
IC50 (HeLa): 2.5 µM
Activity [6]: 31.2%
IC50 (Bel-7402): 0.45 µM
Activity [7]: 11.17%
Activity [8]: 30.5%
IC50 [2]: 0.42 µM
IC50 (HepG2): 3.6 µM
IC50 (A549): 0.59 µM
Activity [9]: 10.8%
Activity [10]: 41.59%
Activity [11]: 21.8%
Activity [12]: 42.88%
Activity (A875 [13]): Dose-dependent effect
Activity [14]: 39.6%
Activity (A875 [15]): Dose-dependent effect
Activity [16]: 25.45%
Activity [17]: 29.1%
IC50 (HT-29): 8.7 µM
Activity (A875 [18]): Dose-dependent effect
Activity [19]: 48.9%
Activity [20]: 29.9%

O=C(CSc1ccc(NC(=O)CCl)cc1)NCc1cccc(Cl)c1
IC50 [1]: 7.8 µM
IC50 (HeLa): > 80 µM
IC50 [2]: 33.4 µM

Source: ChEMBL document CHEMBL2375227, “Novel small molecules as apoptosis inducers: synthesis, preliminary structure-activity relationships, and in vitro biological evaluation” (Bioorg Med Chem Lett, 2013)
